Bioassay records from PubChem.
Hits are enriched below; roughly 1.6% of the tested compounds scored in any of these assays.
p97 ATPase inh = blocks human p97 ATPase activity; P55072; recombinant p97 ATPase, Kinase-Glo ATP luminescence, 3 h; inhibition, % at 8 µM; 0.42% of 220,000 active; AID 1481; in the data active means inhibition above about 15%;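 further: 0% = DMSO vehicle and 100% = wells lacking enzyme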
p47phox inh = p47phox (human) inhibition; P14598; p47phox/p22phox peptide binding, fluorescence polarization, 2 h; inhibition, % at 24.7 µM; 0.53% of 220,000 active; AID 1274;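 further: 0% = p47phox with labelled peptide and 100% = labelled peptide alone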
Tb MetRS inh = blocks T. brucei methionyl-tRNA synthetase activity; purified T. brucei MetRS, ATP depletion, Kinase-Glo luminescence; 0.4% of 360,000 active; AID 624268; inhibition, % at 11.9 µM;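 active means inhibition above a per-plate cutoff of the control wells' mean inhibition plus 3 SD, cut at about 5.5% in these data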;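 further: 0% = DMSO wells median and 100% = median of wells with control inhibitor compound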
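System: purified T. brucei MetRS enzyme / Detection: Kinase-Glo luciferase luminescence reporting remaining unconsumed ATP / Medium: HEPES buffer with MgCl2, KCl, DTT, spermine, BSA, pyrophosphatase / Replication: singlicate, one well per compound / Evaluation: percent inhibition relative to median high and low control wells / Schedule: 2 h aminoacylation at 25 °C after 15 min preincubation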
eIF4E 4G PPI = blocks eIF4E binding to eIF4G | TR-FRET eIF4E-eIF4GI(517-606) binding, 2 h | inhibition, % at 21.7 µM | P63073+Q04637 | 0.37% of 220,000 active | AID 782;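 further: 0% = full FRET control wells and 100% = background wells lacking eIF4GI fragment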
Target sequence (P63073 whole entry, looked up, the tested form may be a part): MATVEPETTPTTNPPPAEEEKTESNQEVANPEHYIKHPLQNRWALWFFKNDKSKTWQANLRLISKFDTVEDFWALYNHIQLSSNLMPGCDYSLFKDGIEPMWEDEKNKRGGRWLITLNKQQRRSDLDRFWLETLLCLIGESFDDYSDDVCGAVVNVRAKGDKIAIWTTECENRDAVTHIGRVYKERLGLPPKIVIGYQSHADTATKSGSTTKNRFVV
Target sequence (Q04637 whole entry, looked up, the tested form may be a part): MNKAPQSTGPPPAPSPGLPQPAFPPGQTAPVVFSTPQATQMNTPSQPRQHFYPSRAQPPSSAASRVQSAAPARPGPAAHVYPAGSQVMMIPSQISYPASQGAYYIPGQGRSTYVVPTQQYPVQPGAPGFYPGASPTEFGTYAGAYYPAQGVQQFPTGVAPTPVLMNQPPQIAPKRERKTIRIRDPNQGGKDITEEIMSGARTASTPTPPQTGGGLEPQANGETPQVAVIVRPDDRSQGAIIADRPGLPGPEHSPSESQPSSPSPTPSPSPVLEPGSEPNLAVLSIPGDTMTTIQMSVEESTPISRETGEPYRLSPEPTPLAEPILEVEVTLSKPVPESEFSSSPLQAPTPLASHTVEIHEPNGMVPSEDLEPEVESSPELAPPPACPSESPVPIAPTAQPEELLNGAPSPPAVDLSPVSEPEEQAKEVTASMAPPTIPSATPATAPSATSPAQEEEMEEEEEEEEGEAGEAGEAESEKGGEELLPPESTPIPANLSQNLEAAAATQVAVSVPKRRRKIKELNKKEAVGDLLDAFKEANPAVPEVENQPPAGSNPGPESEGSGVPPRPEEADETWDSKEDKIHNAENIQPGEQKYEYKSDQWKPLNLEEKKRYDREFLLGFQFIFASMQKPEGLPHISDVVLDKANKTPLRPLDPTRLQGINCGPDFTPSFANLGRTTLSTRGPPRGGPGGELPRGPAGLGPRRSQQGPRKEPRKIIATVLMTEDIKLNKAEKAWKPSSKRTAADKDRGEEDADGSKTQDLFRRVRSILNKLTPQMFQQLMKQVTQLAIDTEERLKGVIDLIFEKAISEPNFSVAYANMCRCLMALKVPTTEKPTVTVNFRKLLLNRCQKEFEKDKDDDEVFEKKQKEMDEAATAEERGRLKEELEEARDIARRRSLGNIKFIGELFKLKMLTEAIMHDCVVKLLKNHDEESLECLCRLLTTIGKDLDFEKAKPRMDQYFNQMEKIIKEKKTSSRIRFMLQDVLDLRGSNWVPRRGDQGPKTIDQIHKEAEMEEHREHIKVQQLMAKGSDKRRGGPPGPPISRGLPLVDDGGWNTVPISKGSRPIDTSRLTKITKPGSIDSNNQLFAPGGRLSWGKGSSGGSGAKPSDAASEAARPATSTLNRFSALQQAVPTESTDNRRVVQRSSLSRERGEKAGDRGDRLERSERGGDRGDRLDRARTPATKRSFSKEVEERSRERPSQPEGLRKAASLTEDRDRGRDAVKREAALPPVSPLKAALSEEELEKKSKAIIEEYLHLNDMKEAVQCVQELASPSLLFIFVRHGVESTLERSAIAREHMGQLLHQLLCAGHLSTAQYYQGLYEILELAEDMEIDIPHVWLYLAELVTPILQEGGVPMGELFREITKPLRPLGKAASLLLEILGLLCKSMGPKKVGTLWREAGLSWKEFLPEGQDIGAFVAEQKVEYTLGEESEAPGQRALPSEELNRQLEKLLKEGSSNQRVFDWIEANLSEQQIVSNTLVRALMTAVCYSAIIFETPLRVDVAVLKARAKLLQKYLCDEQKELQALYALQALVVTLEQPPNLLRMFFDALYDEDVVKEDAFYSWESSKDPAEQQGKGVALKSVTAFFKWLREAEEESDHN
14-3-3 Bad PPI = disrupts binding of bovine 14-3-3 zeta to phospho-Bad peptide | inhibition, % at 21.7 µM | 0.71% of 220,000 active | TR-FRET 14-3-3zeta/Dy647-pBad peptide displacement, 1 h | P63103 | AID 781;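 active means inhibition above about 70%, limit read from the data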;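 further: 0% = full 14-3-3 plus peptide FRET controls and 100% = background without 14-3-3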
UBC9 SUMO inh = SUMOylation inhibition | inhibition, % at 35 µM | HTRF SUMOylation assay, SAE1/SAE2 + UBC9, in vitro | AID 2006 | P63279 | 0.36% of 290,000 active; in the data active means inhibition above about 50%, passing the limit was not always enough
Numbers without * were called inactive; . = not tested or not shown; [ ] = another dose, or the depositor's remark.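 How the source made its calls, unless noted: active means inhibition above about 30% (limit read from the data); inactive means the rest.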

SMILES | p97 ATPase inh | p47phox inh | Tb MetRS inh | eIF4E 4G PPI | 14-3-3 Bad PPI | UBC9 SUMO inh
COc1ccc(-c2csc(NC(=O)C3=COCCO3)n2)c(OC)c1 | . | . | 0 | . | . | .
COc1ccc(C(=O)OCCc2ccc(O)cc2)cc1 | 1 | -3 | 1 | 8 | 8 | -5
COc1cccc(NC(=O)COc2ccc(N3CC(C(=O)NCC(C)C)CC3=O)cc2)c1 (centres undefined) | -3 | -4 | -1 | 72* | 6 | -10
CCOC(=O)CSc1ccc2nnc(CCNS(=O)(=O)c3ccccc3)n2n1 | 2 | . | 0 | 0 | 83* | 13
Cc1ccc(-n2c(SCC(=O)N/N=C/c3c(C)nn(-c4ccccc4)c3C)nc3ccccc3c2=O)cc1 | 2 | 19 | 0 | 4 | 19 | 12
O=C(Nc1nnc(-c2ccccc2F)s1)Nc1ccccc1F | 3 | -10 | -1 | -2 | -9 | 10
CN(C)/C=N/c1nc2nccc(-c3ccc(F)cc3)n2n1 | 4 | 1 | -1 | 10 | 1 | 52*
COc1ccc(N2C(=O)C(C)C(Cc3ccc(C)cc3)C2=O)cc1 (centres undefined) | . | . | 0 | . | . | 6
O=c1nc(N/N=C/c2c[nH]c3ccccc23)cn[nH]1 | 4 | -16 | 0 | -9 | 0 | 3
CCN1CCN(c2ccc(NC(=O)c3ccc4c(c3)[nH]c(=O)n4Cc3ccc(OC)cc3)cc2)CC1 | 3 | -3 | 0 | 14 | 3 | 25
COc1ccc(CN2C(=O)/C(=C/c3ccc(-c4ccc(Cl)c(C(=O)O)c4)o3)SC2=S)cc1 | 8 | -47 | . | 65* | 77* | 39
CCOC(=O)CC1(CCc2ccccc2)Oc2ccccc2O1 | . | . | 0 | . | . | .
CC(C)OC(=O)c1cccc2c1C(=O)c1ccccc1-2 | 0 | 50* | 0 | 6 | 1 | 22
N#Cc1cc(-c2ccccc2)nn1-c1ccccc1 | 5 | 34* | 1 | 66*[fluorescence artefact?] | 80*[fluorescence artefact?] | 1
Cc1nc2ccc(C(=O)NCCc3c[nH]c4ccccc34)cn2c1N(C)C(=O)CCc1ccccc1 | . | . | 0 | . | . | .
O=C(O)CC(C(=O)O)N1C(=O)/C(=C/c2ccc(-c3nc4ccccc4s3)o2)SC1=S (centres undefined) | 1 | -34 | 1 | 5 | 13 | 3
O=C(N=Nc1c(O)n(Cc2ccccc2)c2ccccc12)c1cc2ccccc2cc1O | 4 | 40* | -1 | 19 | 47 | .
CCCCCCCCN1C(=O)[C@H](CC(=O)NCCCN2CCCC2=O)C[C@@]2(C(=O)OC)CC(C)(C)CC=C12 | . | . | 0 | . | . | .
CCCNC(=S)N1CCN(Cc2ccc3c(c2)OCO3)CC1 | 0 | -2 | 0 | -1 | 20 | -16
COCCCn1c(Cc2csc(Nc3ccccc3)n2)nnc1SCC(N)=O | -3 | 13 | 0 | 0 | -2 | 7
CN1/C(=C\C(=O)CSc2nnc(NCc3ccccc3)s2)C(C)(C)c2ccccc21 | -8 | -154 | 0 | -11 | -29 | -32
CCC(C)N(C(=O)CSc1nnc(NC(C)C)s1)C1CCS(=O)(=O)C1 (centres undefined) | . | . | 0 | . | . | .
O=C(O)CC(C(=O)O)N1C(=O)/C(=C/C=C/c2ccco2)SC1=S (centres undefined) | 13 | -44 | 1 | 32* | 74* | .
O=C(NCc1ccccc1)C1=C[C@@H](c2ccc(C(F)(F)F)cc2)C[C@@H](OCCCCO)O1 | . | . | 0 | . | . | .
COc1ccc(Cl)cc1NC(=O)C(C)N1CCN(C/C=C/c2ccccc2)CC1 (centres undefined) | -4 | 4 | -1 | -5 | 76* | -29
SMILES | p97 ATPase inh | p47phox inh | Tb MetRS inh | eIF4E 4G PPI | 14-3-3 Bad PPI | UBC9 SUMO inh
CC(=O)c1ccc(NC(=O)CN(C)CC(=O)Nc2cccc(F)c2)cc1 | -1 | 4 | 0 | 1 | 90* | 3
O=C(O)c1cc(Cl)c(Cl)cc1C(=O)Nc1cccc2cccnc12 | 8 | -1 | 0 | 0 | -8 | 76*
O=C(NCc1ccc(Br)cc1)OC1CC2CC1[C@H]1CCCCN1C2=O (some centres undefined) | . | . | 0 | . | . | .
COc1ccc2cc(OC)c(C(=O)N3CCOCC3)cc2c1 | 7 | 37* | 0 | -1 | -2 | 22
COc1ccc(Cc2noc(CN3CCCN(C4Cc5ccccc5C4)CC3)n2)cc1OC | 2 | 2 | 1 | -1 | -6 | 0
CC1=NN(c2ccc(C)cc2)C(=O)/C1=C/c1ccc(-c2cc([N+](=O)[O-])ccc2O)o1 | . | . | 0 | . | . | 24
O=C1NC(=O)/C(=C\c2ccc(O)cc2O)S1 | 5 | -16 | 0 | 29 | 87* | 38
CC(NC(=O)c1ccncc1)C(c1cccs1)N1CCOCC1 (centres undefined) | 6 | -10 | -2 | 1 | -2 | -3
Cc1ccc(C(=O)NNC(=O)c2ccc3ncccc3c2)cc1 | 3 | 33* | -1 | 5 | 4 | -2
Cc1cnc2c(N)cc(C)c(C)c2c1 | . | . | 0 | . | . | .
Nc1nc2cc3c(cc2cc1C(=O)NCc1ccc(F)cc1)OCO3 | . | . | 0 | . | . | .
Nc1cccc2c1C(=O)N(C(=O)c1ccco1)C2=O | 4 | -10 | -1 | 0 | -1 | 42
Cc1n[nH]c(=S)n(NC(=O)/C=C/C(=O)Nn2c(=S)[nH]nc(C)c2=O)c1=O | 2 | -2 | 0 | 5 | 85* | 99*
CC(=O)C1C(c2ccc(F)cc2)c2c(noc2C)CC1(C)O (centres undefined) | 5 | -11 | -1 | 96* | 3 | 37
Cc1cc(=O)[nH]c(CN2CCOCC2)n1 | 2 | -13 | -2 | 1 | -8 | 22
Cc1ccc2nc(-c3ccc(NC(=S)NC(=O)C(C)C)cc3)sc2c1 | 2 | -67 | 0 | -20 | -4 | 17
COc1ccc(C(=O)N2C(=S)NC(=O)/C2=C\c2ccc(C)cc2)cc1 | -3 | -136 | 0 | 17 | 84*[fluorescence artefact?] | 10
CCN(CC)CCNC(=O)CCCCn1c(=S)[nH]c2c([nH]c3ccc(OC)cc32)c1=O | 4 | -9 | 0 | 47* | 0 | 27
FC(F)(F)c1ccccc1-n1c(CN2CCCCC2)n[nH]c1=S | 3 | -4 | -1 | 85* | 0 | -22
O=c1[nH]c(/C=C/c2ccccc2[N+](=O)[O-])nc2ccccc12 | 3 | 2 | -1 | 3 | 71*[fluorescence artefact?] | -6
CCOc1cc(N2CCOCC2)c(OCC)cc1NS(=O)(=O)c1ccc(Cl)s1 | -10 | 59* | -1 | 1 | 83* | -5
COc1ccccc1Cn1c(=S)[nH]c2cc(C(=O)N3CCCC(C)C3)ccc2c1=O (centres undefined) | . | . | 0 | . | . | .
CC1(C)NC(=O)N(CC(=O)N2CCCC(C(F)(F)F)C2)C1=O (centres undefined) | . | . | 0 | . | . | .
O=C(NC1CCCCC1)c1nc(-c2c(F)cccc2F)oc1-c1ccccc1 | . | . | 0 | . | . | .
Nc1ccc2nc(-c3ccc(Cl)cc3)[nH]c2c1 | . | -20 | 0 | 2 | 11 | 47
Cc1cc2c(cc1C)-n1nnnc1C(N(Cc1ccccc1)Cc1ccccc1)C(=O)N2 (centres undefined) | . | . | 0 | . | . | .
CC1CCN(CCCn2c(=S)[nH]c3ccc(N4CCOCC4)cc3c2=O)CC1 | 0 | 0 | 0 | 6 | -16 | 56*
